Source: ChEMBL document CHEMBL4152343, “Design, Synthesis, and Pharmacological Evaluation of Second-Generation Tetrahydroisoquinoline-Based CXCR4 Antagonists with Favorable ADME Properties” (J Med Chem, 2018)

Key:
Cytochrome P450 3A4 = Cytochrome P450 3A4 (Homo sapiens, UniProt P08684); experiment: Inhibition of human CYP3A4; format: ADME
Cytochrome P450 2D6 = Cytochrome P450 2D6 (Homo sapiens, UniProt P10635); experiment: Inhibition of recombinant human CYP2D6 expressed in insect cells microsomes using AMMC as substrate preincubated for 30 mins followed by NADP addition and measured after 45 mins by fluorescence analysis; format: ADME
Sequence of Cytochrome P450 2D6 (P10635 whole entry): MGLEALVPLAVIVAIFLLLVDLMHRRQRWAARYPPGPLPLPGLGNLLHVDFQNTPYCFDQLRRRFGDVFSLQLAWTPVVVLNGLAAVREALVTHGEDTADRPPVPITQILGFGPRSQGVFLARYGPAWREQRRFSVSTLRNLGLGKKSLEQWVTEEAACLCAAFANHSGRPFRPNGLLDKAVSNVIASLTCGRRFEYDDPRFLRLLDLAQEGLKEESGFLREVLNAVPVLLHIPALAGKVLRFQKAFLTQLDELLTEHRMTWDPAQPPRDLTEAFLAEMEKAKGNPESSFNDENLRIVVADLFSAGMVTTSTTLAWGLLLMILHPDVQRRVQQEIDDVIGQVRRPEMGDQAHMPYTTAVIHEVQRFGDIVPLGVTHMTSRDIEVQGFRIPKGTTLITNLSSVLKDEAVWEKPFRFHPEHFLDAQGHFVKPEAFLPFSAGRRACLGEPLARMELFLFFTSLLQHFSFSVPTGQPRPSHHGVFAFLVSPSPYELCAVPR

[1] = target: T1, C-X-C chemokine receptor type 4 (Homo sapiens, UniProt P61073); experiment: Agonist activity at CXCR4 in human CCRF-CEM cells assessed as induction of calcium release incubated for 25 mins by calcium flux assay; format: functional, cell-based
T1 sequence (P61073 whole entry): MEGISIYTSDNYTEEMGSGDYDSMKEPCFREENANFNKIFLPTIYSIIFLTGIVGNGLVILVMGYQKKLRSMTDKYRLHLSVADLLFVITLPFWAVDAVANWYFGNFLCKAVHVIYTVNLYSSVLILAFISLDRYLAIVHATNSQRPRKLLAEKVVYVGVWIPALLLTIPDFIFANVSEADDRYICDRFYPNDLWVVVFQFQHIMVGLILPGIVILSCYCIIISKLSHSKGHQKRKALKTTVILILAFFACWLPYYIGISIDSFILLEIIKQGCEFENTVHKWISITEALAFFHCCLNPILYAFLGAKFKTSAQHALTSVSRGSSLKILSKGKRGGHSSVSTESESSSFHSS
In short: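 CCRF-CEM T lymphoblasts (endogenous CXCR4) in HBSS/20 mM HEPES/0.1% fatty-acid-free BSA, 40,000 cells/well, dye-loaded 30 min at 37°C, then 15 min at room temperature. Compounds added at final 25,000–0.423 nM (0.5% DMSO) and calcium flux read by FDSS for 90 s.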

[2] = Permeability of compound at pH 7.4 by PAMPA; format: ADME; details: read-out: permeability
In short: (§1)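 Compound from 10 mM DMSO stock diluted 1:100 to 100 µM (1% DMSO) in pH 7.4 or pH 5.5 donor buffer, then filtered. Lipid-coated filter membrane with pH 7.4 acceptor buffer; incubated 4 h at room temperature. UV plate reading gives Pc. Duplicates in two independent experiments unless noted.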

[3] = Metabolic stability in human liver microsomes assessed as parent compound remaining after 10 mins by LC-MS/MS analysis; format: ADME, microsome; details: read-out: Stability
In short: (§2)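 Compound depletion measured by LC/MS/MS after 10 min at 37 °C in liver microsome preparations (CYP450 and other NADP-dependent enzymes). Values are % of compound remaining; duplicates in a single experiment.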

[4] = target: Muscarinic acetylcholine receptor; experiment: Antagonist activity at mAChR in human CCRF-CEM cells assessed as inhibition of acetylcholine-induced calcium release preincubated for 25 mins followed by acetylcholine stimulation and measured for 90 secs by calcium flux assay; format: functional, cell-based
In short: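 Endogenous muscarinic receptors in CCRF-CEM cells (HBSS/HEPES/BSA buffer, 40,000 cells/well, dye-loaded 30 min at 37°C). Calcium flux recorded 90 s by FDSS. IC50 by 4-parameter logistic fit against an internal control compound; duplicate wells, single experiment.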

[5] = target: T1, C-X-C chemokine receptor type 4; experiment: Antagonist activity at CXCR4 in human CCRF-CEM cells assessed as inhibition of SDF-1alpha-induced calcium release preincubated for 25 mins followed by SDF-1alpha stimulation and measured for 90 secs by calcium flux assay; format: functional, cell-based
[6] = Metabolic stability in mouse liver microsomes assessed as parent compound remaining after 10 mins by LC-MS/MS analysis; format: ADME, microsome; details: read-out: Stability; in short: as §2
[7] = Permeability of compound at pH 5.5 by PAMPA; format: ADME; details: read-out: permeability; in short: as §1

Sequence of Cytochrome P450 3A4 (P08684 whole entry): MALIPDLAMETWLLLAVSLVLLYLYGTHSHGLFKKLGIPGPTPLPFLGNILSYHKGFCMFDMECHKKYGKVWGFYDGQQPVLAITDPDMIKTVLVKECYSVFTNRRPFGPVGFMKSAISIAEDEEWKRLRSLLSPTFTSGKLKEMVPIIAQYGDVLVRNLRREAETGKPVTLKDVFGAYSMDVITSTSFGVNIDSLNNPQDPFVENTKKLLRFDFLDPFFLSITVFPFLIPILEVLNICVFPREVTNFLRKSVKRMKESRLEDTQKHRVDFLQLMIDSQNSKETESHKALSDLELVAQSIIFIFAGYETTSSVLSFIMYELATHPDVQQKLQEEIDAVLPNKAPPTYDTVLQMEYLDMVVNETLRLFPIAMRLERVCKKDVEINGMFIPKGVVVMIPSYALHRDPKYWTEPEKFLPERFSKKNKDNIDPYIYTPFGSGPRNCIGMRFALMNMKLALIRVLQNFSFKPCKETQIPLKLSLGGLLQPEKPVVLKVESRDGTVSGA

Q: Which IC50 (Cytochrome P450 3A4) does the source give for CN1CCN(c2cccc3c2C[C@H](CN2CCC[C@H]4CCc5cccnc5[C@H]42)NC3)CC1 here?
A: > 20 µM

Q: And the IC50 (Cytochrome P450 2D6)?
A: > 20 µM

Q: And the EC50 [1]?
A: > 30 µM

Q: What about the Papp [2] of the same compound?
A: 32.3 ×10⁻⁶ cm/s

Q: What about the remaining at 10 min [3] of the same compound?
A: 67.8%

Q: What about the IC50 [4] of the same compound?
A: > 16.7 µM

Q: Which IC50 (Cytochrome P450 3A4) does the source give for Cc1cnc2c(c1)CCC[C@@H]2N(C)C[C@H]1Cc2c(cccc2N2CCNCC2)CN1 here?
A: > 20 µM

Q: What about the IC50 (Cytochrome P450 2D6) of the same compound?
A: > 20 µM

Q: What about the EC50 [1] of the same compound?
A: > 30 µM

Q: What about the Papp [2] of the same compound?
A: 0.9 ×10⁻⁶ cm/s

Q: What about the remaining at 10 min [3] of the same compound?
A: 100%

Q: What about the IC50 [4] of the same compound?
A: > 16.7 µM

Q: For CCCN(C[C@H]1Cc2c(cccc2N2CCNCC2)CN1)[C@H]1CCCc2cccnc21, which IC50 (Cytochrome P450 3A4) is on record?
A: > 20 µM

Q: And the IC50 (Cytochrome P450 2D6)?
A: 12 µM

Q: And the EC50 [1]?
A: > 30 µM

Q: What about the Papp [2] of the same compound?
A: 2.65 ×10⁻⁶ cm/s

Q: What about the remaining at 10 min [3] of the same compound?
A: 100%

Q: What about the IC50 [4] of the same compound?
A: 3.16 µM

Q: What about the IC50 [5] of the same compound?
A: 0.0322 µM

Q: And the remaining at 10 min [6]?
A: 87.4%

Q: Which IC50 (Cytochrome P450 3A4) does the source give for CCN(C[C@H]1Cc2c(cccc2N2CCNCC2)CN1)[C@H]1CCCc2cccnc21 here?
A: > 20 µM

Q: What about the IC50 (Cytochrome P450 2D6) of the same compound?
A: > 20 µM

Q: And the EC50 [1]?
A: > 30 µM

Q: And the Papp [2]?
A: 7.5 ×10⁻⁶ cm/s

Q: And the remaining at 10 min [3]?
A: 79.1%

Q: What about the IC50 [4] of the same compound?
A: 8.6 µM

Q: What about the IC50 [5] of the same compound?
A: 0.0148 µM

Q: And the remaining at 10 min [6]?
A: 53.8%

Q: With OCCN(C[C@H]1Cc2c(cccc2N2CCNCC2)CN1)[C@H]1CCCc2cccnc21 as the compound, how does the IC50 (Cytochrome P450 3A4) read?
A: > 20 µM

Q: What about the IC50 (Cytochrome P450 2D6) of the same compound?
A: > 20 µM

Q: What about the EC50 [1] of the same compound?
A: > 30 µM

Q: What about the Papp [2] of the same compound?
A: 1.1 ×10⁻⁶ cm/s

Q: What about the remaining at 10 min [3] of the same compound?
A: 94.4%

Q: And the IC50 [4]?
A: > 33.3 µM

Q: What about the IC50 [5] of the same compound?
A: 0.195 µM

Q: What about the remaining at 10 min [6] of the same compound?
A: 60.3%

Q: Which results are given for CN(C[C@H]1Cc2c(cccc2N2C[C@@H]3C[C@H]2CN3)CN1)[C@H]1CCCc2cccnc21?
A: IC50 (Cytochrome P450 3A4): > 20 µM; IC50 (Cytochrome P450 2D6): > 20 µM; EC50 [1]: > 30 µM; remaining at 10 min [3]: 100%; IC50 [4]: > 16.7 µM; IC50 [5]: 0.146 µM; remaining at 10 min [6]: 36.3%

Q: With c1cnc2c(c1)CCC[C@@H]2N(CC1CCCCC1)C[C@H]1Cc2c(cccc2N2CCNCC2)CN1 as the compound, how does the IC50 (Cytochrome P450 3A4) read?
A: 1.78 µM

Q: What about the IC50 (Cytochrome P450 2D6) of the same compound?
A: 5.72 µM

Q: And the EC50 [1]?
A: > 30 µM

Q: And the Papp [2]?
A: 0.9 ×10⁻⁶ cm/s

Q: And the remaining at 10 min [3]?
A: 81.6%

Q: What about the IC50 [4] of the same compound?
A: > 33.3 µM

Q: What about the IC50 [5] of the same compound?
A: 0.715 µM

Q: And the remaining at 10 min [6]?
A: 85.6%

Q: Which results are given for CN(C[C@H]1Cc2c(cccc2N2CCN(C3CC3)CC2)CN1)[C@H]1CCCc2cccnc21?
A: IC50 (Cytochrome P450 3A4): 4.23 µM; IC50 (Cytochrome P450 2D6): 6.09 µM; EC50 [1]: > 30 µM; Papp [2]: 26.5 ×10⁻⁶ cm/s; remaining at 10 min [3]: 15.5%; IC50 [4]: > 33.3 µM; IC50 [5]: 0.0235 µM; remaining at 10 min [6]: 7%

Q: What does the source list for CN(C[C@H]1Cc2c(cccc2N2CCN(c3ccccn3)CC2)CN1)[C@H]1CCCc2cccnc21?
A: IC50 (Cytochrome P450 3A4): 3.16 µM; IC50 (Cytochrome P450 2D6): 2.52 µM; EC50 [1]: > 30 µM; remaining at 10 min [3]: 27.4%; IC50 [4]: 1.98 µM; IC50 [5]: 0.0179 µM; Papp [7]: 12.9 ×10⁻⁶ cm/s; remaining at 10 min [6]: 46.1%

Q: For CN(C[C@H]1Cc2c(cccc2N2CCN(c3cccc(C(F)(F)F)c3)CC2)CN1)[C@H]1CCCc2cccnc21, which IC50 (Cytochrome P450 3A4) is on record?
A: 2.21 µM

Q: And the IC50 (Cytochrome P450 2D6)?
A: 6.48 µM

Q: And the EC50 [1]?
A: > 30 µM

Q: What about the Papp [2] of the same compound?
A: 14.1 ×10⁻⁶ cm/s

Q: What about the remaining at 10 min [3] of the same compound?
A: 90.3%

Q: What about the IC50 [4] of the same compound?
A: 9.25 µM

Q: And the IC50 [5]?
A: > 16.7 µM

Q: What about the remaining at 10 min [6] of the same compound?
A: 72.3%

Q: With CN(C[C@@H]1Cc2c(cccc2N2CCNCC2)CN1)[C@H]1CCCc2cccnc21 as the compound, how does the IC50 (Cytochrome P450 3A4) read?
A: > 20 µM

Q: What about the IC50 (Cytochrome P450 2D6) of the same compound?
A: > 20 µM

Q: And the EC50 [1]?
A: > 30 µM

Q: And the Papp [2]?
A: 0.4 ×10⁻⁶ cm/s

Q: And the remaining at 10 min [3]?
A: 94.2%

Q: What about the IC50 [4] of the same compound?
A: 2.1 µM

Q: What about the IC50 [5] of the same compound?
A: 0.313 µM

Q: And the remaining at 10 min [6]?
A: 54.6%

Q: With CCN1CCN(c2cccc3c2C[C@H](CN(C)[C@H]2CCCc4cccnc42)NC3)CC1 as the compound, how does the IC50 (Cytochrome P450 3A4) read?
A: > 20 µM

Q: And the IC50 (Cytochrome P450 2D6)?
A: > 20 µM

Q: What about the EC50 [1] of the same compound?
A: > 30 µM

Q: What about the Papp [2] of the same compound?
A: 20.5 ×10⁻⁶ cm/s

Q: What about the remaining at 10 min [3] of the same compound?
A: 0%

Q: What about the IC50 [4] of the same compound?
A: > 33.3 µM

Q: And the IC50 [5]?
A: 0.0138 µM

Q: And the remaining at 10 min [6]?
A: 18.8%

Q: Which results are given for CN1CCN(c2cccc3c2C[C@H](CN(C)[C@H]2CCCc4cccnc42)NC3)CC1?
A: IC50 (Cytochrome P450 3A4): > 20 µM; IC50 (Cytochrome P450 2D6): > 20 µM; EC50 [1]: > 30 µM; Papp [2]: 99.6 ×10⁻⁶ cm/s; remaining at 10 min [3]: 75.8%; IC50 [4]: > 33.3 µM; remaining at 10 min [6]: 17%

Q: Which results are given for Cc1cnc(CN(C)C[C@H]2Cc3c(cccc3N3CCNCC3)CN2)c(C)c1?
A: IC50 (Cytochrome P450 3A4): > 20 µM; IC50 (Cytochrome P450 2D6): > 20 µM; EC50 [1]: > 30 µM; IC50 [4]: 15.4 µM

Q: Which IC50 (Cytochrome P450 3A4) does the source give for CN(C[C@H]1Cc2c(cccc2N2CCN(c3ncccn3)CC2)CN1)[C@H]1CCCc2cccnc21 here?
A: 3.35 µM

Q: And the IC50 (Cytochrome P450 2D6)?
A: 0.508 µM

Q: And the EC50 [1]?
A: > 30 µM

Q: And the remaining at 10 min [3]?
A: 35.5%

Q: And the IC50 [4]?
A: 0.887 µM

Q: And the IC50 [5]?
A: 0.0307 µM

Q: And the Papp [7]?
A: 36 ×10⁻⁶ cm/s

Q: What about the remaining at 10 min [6] of the same compound?
A: 35.1%
